Laboratory results from ChEMBL document CHEMBL1667799, “HIV-1 integrase strand-transfer inhibitors: design, synthesis and molecular modeling investigation” (Eur J Med Chem, 2011).

Assays:
[1] = molecular target: Human immunodeficiency virus type 1 integrase (Human immunodeficiency virus 1, UniProt Q7ZJM1); experiment: Inhibition of HIV-1 integrase after 1 hr by ELISA
[2] = tested on: Human immunodeficiency virus 1; experiment: Antiviral activity against HIV1 3B infected in human MT4 cells assessed as inhibition of virus-induced cytopathic effect by MTT assay; type: functional, organism-based; conditions: Human immunodeficiency virus 1, 3B
How it was run: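 HIV-1 IIIB stock titrated on MT-4 cells to set CCID50. MT-4 cells infected with 100–300 CCID50 in presence of five-fold serial drug dilutions. Viability read by MTT reduction to formazan, measured spectrophotometrically. EC50 is concentration giving 50% protection against viral CPE. Values are averages ± SD.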

[3] = Cytotoxicity against human MT4 cells by MTT assay; type: cell-based
How it was run: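 MT-4 cell viability read by MTT reduction to formazan by mitochondrial dehydrogenase, measured spectrophotometrically, across drug dilutions. CC50 is concentration reducing MT-4 viability by 50%. Values are averages ± SD.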

[4] = Selectivity index, ratio of CC50 for human MT4 cells to EC50 for HIV13B; type: toxicity, cell-based; conditions: read-out: Ratio CC50/EC50
How it was run: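 Index calculated as CC50/EC50. CC50 is the concentration reducing MT-4 viability by 50%. EC50 is 50% protection against HIV-1 IIIB CPE after infection with 100–300 CCID50, across five-fold serial dilutions. Both are read by MTT assay.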

[5] = molecular target: Human immunodeficiency virus type 1 integrase (Human immunodeficiency virus 1) (UniProt Q7ZJM1)
Human immunodeficiency virus type 1 integrase (Human immunodeficiency virus 1), sequence (Q7ZJM1 as listed by the source): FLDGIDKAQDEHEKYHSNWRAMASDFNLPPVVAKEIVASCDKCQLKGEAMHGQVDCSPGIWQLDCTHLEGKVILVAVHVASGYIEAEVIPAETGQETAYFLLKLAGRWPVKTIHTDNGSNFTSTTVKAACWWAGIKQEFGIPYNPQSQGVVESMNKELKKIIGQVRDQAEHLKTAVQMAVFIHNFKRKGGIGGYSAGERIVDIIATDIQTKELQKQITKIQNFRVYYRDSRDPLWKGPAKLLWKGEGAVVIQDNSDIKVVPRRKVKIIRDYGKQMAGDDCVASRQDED

Human immunodeficiency virus type 1 integrase, sequence (Q7ZJM1 whole entry): as the sequence (Q7ZJM1 as listed by the source) above

SMILES | IC50 [1] [µM] | EC50 [2] [µM] | CC50 [3] [µM] | selectivity ratio [4] | C50 [5] [µM]
COc1ccc2c(c(C(=O)/C=C(\O)C(=O)O)cn2Cc2ccc(F)cc2)c1OC | 1.45 | 1.21 | 126 | 104 | 0.047
COc1cc2c(C(=O)/C=C(\O)C(=O)O)cn(Cc3ccc(F)cc3)c2cc1OC | 0.547 | 10.5 | 65.5 | 6 | 0.119
CCOC(=O)/C(O)=C/C(=O)c1cn(Cc2ccc(F)cc2)c2ccc(OC)c(OC)c12 | 0.9 | 3.96 | 111 | 28 | 0.015
CCOC(=O)/C(O)=C/C(=O)c1cn(Cc2ccc(F)cc2)c2c(OC)ccc(OC)c12 | – | – | – | – | 0.66
COc1cc(OC)c2c(C(=O)/C=C(\O)C(=O)O)cn(Cc3ccc(F)cc3)c2c1 | 0.47 | 3.2 | 20.7 | 6 | 0.28
Cc1nnc(C(=O)NC(C)(C)c2nc(C(=O)NCc3ccc(F)cc3)c(O)c(=O)n2C)o1 | – | – | > 18 | – | –
CCOC(=O)/C(O)=C/C(=O)c1cn(Cc2ccc(F)cc2)c2cc(OC)c(OC)cc12 | 4.4 | > 21.8 | 21.8 | < 1 | 7.69
CCOC(=O)/C(O)=C/C(=O)c1cn(Cc2ccc(F)cc2)c2c(OC)cc(OC)cc12 | 18.1 | > 62.1 | 62.1 | < 1 | 34.9
CCOC(=O)/C(O)=C/C(=O)c1cn(Cc2ccc(F)cc2)c2c(OC)c(OC)ccc12 | 7.41 | 10.4 | 119 | 11 | 17.4
COc1cc(OC)c2c(c1)c(C(=O)/C=C(\O)C(=O)O)cn2Cc1ccc(F)cc1 | 0.251 | 8.51 | 58.5 | 7 | 0.006
COc1ccc2c(C(=O)/C=C(\O)C(=O)O)cn(Cc3ccc(F)cc3)c2c1OC | 3.55 | 14.7 | 130 | 9 | 6.37
COc1cccc2c1c(C(=O)/C=C(\O)C(=O)O)cn2Cc1ccc(F)cc1 | – | – | – | 70 | 0.14
CCOC(=O)/C(O)=C/C(=O)c1cn(Cc2ccc(F)cc2)c2cc(OC)cc(OC)c12 | 2.79 | 2.48 | 55.4 | 22 | 1.29
